Values after ≈ are worked out from the molar mass of the structure shown.

Common to all, as to format: functional
One assay deals with L1210. The assay can be described thus: Antitumor activity against murine leukemia L1210 cells. The note with it: Mus musculus; read-out: MIC. The method, boiled down:
(§1)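 Tumor cell proliferation assay. Murine leukemia L1210 and murine mammary carcinoma FM3A cells were grown in culture with the compound. The value is the concentration inhibiting cell proliferation by 50%.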

For assay [1], the system named is Cytomegalovirus. The assay is described as follows: In vitro minimum inhibitory concentration to inhibit CMV (AD-169)-induced cytopathogenicity in HEL cells by 50%. The note with it: Human betaherpesvirus 5.
Assay [2] has as its system Human alphaherpesvirus 3. The assay is described as follows: In vitro minimum inhibitory concentration to inhibit thymidine deficient VZV (YSR)-induced cytopathogenicity in HEL cells by 50%. On the technique in general: Protection from cytopathic effect is a common read-out in antiviral testing.
The subject of the next assay is Suid alphaherpesvirus 1. The assay is described as follows: In vitro minimum inhibitory concentration to inhibit SHV-1-induced cytopathogenicity in PRK cells by 50%. The method, boiled down: (§2)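 Antiviral read-out was virus-induced cytopathogenicity in primary rabbit kidney (PRK) cell cultures. The value is the compound concentration needed to reduce cytopathogenicity by 50%.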

For assay [3], the system named is Human alphaherpesvirus 2. The assay is described as follows: In vitro minimum inhibitory concentration to inhibit HSV-2 (G)-induced cytopathogenicity in PRK cells by 50%. The method, boiled down:
as §2

Assay [4] relates to Bovine alphaherpesvirus 1. The assay can be described thus: In vitro minimum inhibitory concentration to inhibit BHV-1-induced cytopathogenicity in PRK cells by 50%. The method, boiled down: as §2
The subject of the next assay is FM3A. The assay is described as follows: Antitumor activity against murine mammary carcinoma FM3A cells. The note with it: Mus musculus; read-out: MIC. The method, boiled down:
as §1

Assay [5] has as its system Human alphaherpesvirus 1. The assay can be described thus: In vitro minimum inhibitory concentration to inhibit HSV-1 (KOS)-induced cytopathogenicity in primary rabbit kidney cells by 50%. A digest of the protocol: as §2
The test system of assay [6] is Human alphaherpesvirus 2. The assay is described as follows: In vitro minimum inhibitory concentration to inhibit HSV-2 (Lyons)-induced cytopathogenicity in PRK cells by 50%. The method, boiled down: as §2
The subject of assay [7] is Human alphaherpesvirus 1. The assay is described as follows: In vitro minimum inhibitory concentration to inhibit thymidine deficient HSV-1 (B2006)-induced cytopathogenicity in PRK cells by 50%. A digest of the protocol: as §2
The next assay concerns Equid alphaherpesvirus 1. The assay is described as follows: In vitro minimum inhibitory concentration to inhibit EHV-1-induced cytopathogenicity in PRK cells by 50%. A digest of the protocol: as §2
A short description of assay [8]: In vitro minimum inhibitory concentration to inhibit […] (incorporation of [methyl-3H]dThd) in PRK cells by 50%.
Assay [9] concerns Human alphaherpesvirus 1. The assay can be described thus: In vitro minimum inhibitory concentration to inhibit HSV-1 (F)-induced cytopathogenicity in primary rabbit kidney cells by 50%. The method, boiled down:
as §2

In assay [10] the test system is Human alphaherpesvirus 2. The assay can be described thus: In vitro minimum inhibitory concentration to inhibit HSV-2 (196)-induced cytopathogenicity in PRK cells by 50%. The method, boiled down: as §2
Assay [11] concerns Human alphaherpesvirus 1. The assay is described as follows: In vitro minimum inhibitory concentration to inhibit HSV-1 (McIntyre)-induced cytopathogenicity in PRK cells by 50%. A digest of the protocol:
as §2

Assay [12] deals with Human alphaherpesvirus 3. The assay is described as follows: In vitro minimum inhibitory concentration to inhibit VZV (YS)-induced cytopathogenicity in HEL cells by 50%.
Assay [13] concerns Human alphaherpesvirus 3. The assay can be described thus: In vitro minimum inhibitory concentration to inhibit VZV (Oka)-induced cytopathogenicity in HEL cells by 50%.
The test system of assay [14] is Human alphaherpesvirus 1. The assay can be described thus: In vitro minimum inhibitory concentration to inhibit thymidine deficient HSV-1 (VMV 1837)- induced cytopathogenicity in PRK cells by 50%. A digest of the protocol: as §2
Assay [15] has as its system Cytomegalovirus. The assay can be described thus: In vitro minimum inhibitory concentration to inhibit CMV (Davis)-induced cytopathogenicity in HEL cells by 50%. The note with it: Human betaherpesvirus 5.

On to `Cc1cn2c(=O)c3ncn(COCCO)c3nc2n1C`, for which the IC50 with L1210 and with FM3A was more than 100 µg/mL each time. The MIC in the assay on Cytomegalovirus [1] was more than 100 µg/mL; in the assay on Human alphaherpesvirus 3 [2], more than 100 µg/mL; against Suid alphaherpesvirus 1, more than 400 µg/mL; in the assay with Human alphaherpesvirus 2 [3] it was more than 400 µg/mL; in assay [4], more than 400 µg/mL; against Human alphaherpesvirus 1 [5] it was more than 400 µg/mL. Besides, the MIC against Human alphaherpesvirus 2 [6] was more than 400 µg/mL; with Human alphaherpesvirus 1 [7] it was more than 400 µg/mL; with Equid alphaherpesvirus 1, more than 400 µg/mL; in [8] (Oryctolagus cuniculus), more than 4000 µg/mL; with Human alphaherpesvirus 1 [9], more than 400 µg/mL; against Human alphaherpesvirus 2 [10], more than 400 µg/mL. The MIC is more than 400 µg/mL against Human alphaherpesvirus 1 [11]; more than 100 µg/mL against Human alphaherpesvirus 3 [12]; more than 100 µg/mL against Human alphaherpesvirus 3 [13]; more than 400 µg/mL against Human alphaherpesvirus 1 [14]; more than 100 µg/mL against Cytomegalovirus [15].
On to `Cc1cn2c([O-])c3c(nc2n1)[n+](COCCO)cn3C`, for which the IC50 in the assay with L1210 and in the assay with FM3A was more than 100 µg/mL throughout. Moreover, the MIC with Cytomegalovirus [1] was more than 100 µg/mL; in the assay with Human alphaherpesvirus 3 [2] it was more than 100 µg/mL; in the assay with Suid alphaherpesvirus 1, more than 400 µg/mL; with Human alphaherpesvirus 2 [3], 70 µg/mL (≈ 252 µM); in assay [4], more than 400 µg/mL; with Human alphaherpesvirus 1 [5], 70 µg/mL (≈ 252 µM). Besides, the MIC against Human alphaherpesvirus 2 [6] is 70 µg/mL (≈ 252 µM); against Human alphaherpesvirus 1 [7], more than 400 µg/mL; against Equid alphaherpesvirus 1 it was more than 400 µg/mL; in [8] (Oryctolagus cuniculus), more than 400 µg/mL; against Human alphaherpesvirus 1 [9], 70 µg/mL (≈ 252 µM); in the assay on Human alphaherpesvirus 2 [10], 70 µg/mL (≈ 252 µM). For the same compound, the MIC is 70 µg/mL (≈ 252 µM) in the assay on Human alphaherpesvirus 1 [11]; more than 100 µg/mL in the assay on Human alphaherpesvirus 3 [12]; more than 100 µg/mL against Human alphaherpesvirus 3 [13]; more than 400 µg/mL against Human alphaherpesvirus 1 [14]; more than 100 µg/mL with Cytomegalovirus [15].
Turning to `CNc1nc(O)c2ncn(COCCO)c2n1`, the IC50 in the assay with L1210 and in the assay on FM3A was more than 100 µg/mL each time. Moreover, the MIC with Cytomegalovirus [1] is more than 100 µg/mL; against Human alphaherpesvirus 3 [2], more than 100 µg/mL; in the assay with Suid alphaherpesvirus 1, more than 400 µg/mL; in the assay with Human alphaherpesvirus 2 [3] it was 300 µg/mL (≈ 1250 µM); in assay [4], more than 400 µg/mL; in the assay on Human alphaherpesvirus 1 [5], more than 400 µg/mL. In addition, the MIC (against Human alphaherpesvirus 2 [6]; against Human alphaherpesvirus 1 [7]; with Equid alphaherpesvirus 1; in assay [8] (Oryctolagus cuniculus); in the assay on Human alphaherpesvirus 1 [9]; against Human alphaherpesvirus 2 [10]) was more than 400 µg/mL each time. For the same compound, the MIC in the assay with Human alphaherpesvirus 1 [11] was more than 400 µg/mL; against Human alphaherpesvirus 3 [12], more than 100 µg/mL; in the assay on Human alphaherpesvirus 3 [13] it was more than 100 µg/mL; in the assay with Human alphaherpesvirus 1 [14], more than 400 µg/mL; in the assay with Cytomegalovirus [15], more than 100 µg/mL.
Turning to `Cn1c(N)nc2c(ncn2COCCO)c1=O`, the IC50 in the assay with L1210 and in the assay on FM3A was more than 100 µg/mL throughout. In addition, the MIC was more than 100 µg/mL against Cytomegalovirus [1]; more than 100 µg/mL against Human alphaherpesvirus 3 [2]; 70 µg/mL (≈ 293 µM) in the assay with Suid alphaherpesvirus 1; 1 µg/mL (≈ 4.18 µM) with Human alphaherpesvirus 2 [3]; more than 400 µg/mL in assay [4]; 1 µg/mL (≈ 4.18 µM) with Human alphaherpesvirus 1 [5]. For the same compound, the MIC with Human alphaherpesvirus 2 [6] is 2 µg/mL (≈ 8.36 µM); with Human alphaherpesvirus 1 [7], 300 µg/mL (≈ 1250 µM); against Equid alphaherpesvirus 1 it was 10 µg/mL (≈ 41.8 µM); in assay [8] (Oryctolagus cuniculus), more than 400 µg/mL; against Human alphaherpesvirus 1 [9], 2 µg/mL (≈ 8.36 µM); in the assay on Human alphaherpesvirus 2 [10], 2 µg/mL (≈ 8.36 µM). The MIC against Human alphaherpesvirus 1 [11] was 2 µg/mL (≈ 8.36 µM); against Human alphaherpesvirus 3 [12] it was 20 µg/mL (≈ 83.6 µM); against Human alphaherpesvirus 3 [13] it was 20 µg/mL (≈ 83.6 µM); against Human alphaherpesvirus 1 [14], 300 µg/mL (≈ 1250 µM); with Cytomegalovirus [15], more than 100 µg/mL.
With `Nc1nc2c(ncn2COCCO)c(=O)[nH]1` [ACYCLOVIR], the MIC in the assay on Suid alphaherpesvirus 1 is 7 µg/mL (≈ 31.1 µM); in the assay with Human alphaherpesvirus 2 [3] it was 0.07 µg/mL (≈ 0.311 µM); in assay [4] it was 7 µg/mL (≈ 31.1 µM); with Human alphaherpesvirus 1 [5] it was 0.2 µg/mL (≈ 0.888 µM); in the assay on Human alphaherpesvirus 2 [6], 0.2 µg/mL (≈ 0.888 µM); against Human alphaherpesvirus 1 [7], 20 µg/mL (≈ 88.8 µM). Besides, the MIC against Equid alphaherpesvirus 1 stood at 0.2 µg/mL (≈ 0.888 µM); in assay [8], 8 µg/mL (≈ 35.5 µM); against Human alphaherpesvirus 1 [9] it was 0.1 µg/mL (≈ 0.444 µM); in the assay on Human alphaherpesvirus 2 [10], 0.07 µg/mL (≈ 0.311 µM); in the assay with Human alphaherpesvirus 1 [11] it was 0.2 µg/mL (≈ 0.888 µM); with Human alphaherpesvirus 1 [14], 20 µg/mL (≈ 88.8 µM). Moreover, the MIC in the assay on Cytomegalovirus [15] came to 20 µg/mL (≈ 88.8 µM).
For `Cc1cn2c(O)c3ncn(COCCO)c3nc2n1`, the IC50 with L1210 and in the assay on FM3A was more than 100 µg/mL each time. Further, the MIC with Cytomegalovirus [1] was more than 100 µg/mL; against Human alphaherpesvirus 3 [2], more than 100 µg/mL; in the assay on Suid alphaherpesvirus 1, more than 400 µg/mL; in the assay on Human alphaherpesvirus 2 [3] it was 0.7 µg/mL (≈ 2.66 µM); in assay [4], more than 400 µg/mL; against Human alphaherpesvirus 1 [5] it was 2 µg/mL (≈ 7.6 µM). Also, the MIC amounted to 2 µg/mL (≈ 7.6 µM) in the assay with Human alphaherpesvirus 2 [6]; 400 µg/mL (≈ 1520 µM) against Human alphaherpesvirus 1 [7]; 20 µg/mL (≈ 76 µM) with Equid alphaherpesvirus 1; 257 µg/mL (≈ 976 µM) in [8] (Oryctolagus cuniculus); 2 µg/mL (≈ 7.6 µM) in the assay with Human alphaherpesvirus 1 [9]; 0.7 µg/mL (≈ 2.66 µM) against Human alphaherpesvirus 2 [10]. For the same compound, the MIC against Human alphaherpesvirus 1 [11] is 2 µg/mL (≈ 7.6 µM); in the assay with Human alphaherpesvirus 3 [12], 20 µg/mL (≈ 76 µM); against Human alphaherpesvirus 3 [13], 20 µg/mL (≈ 76 µM); with Human alphaherpesvirus 1 [14], 400 µg/mL (≈ 1520 µM); with Cytomegalovirus [15], more than 100 µg/mL.
For `Cn1c[n+](COCCO)c2nc(N)nc([O-])c21.O=S(=O)(O)O`, the IC50 in the assay on L1210 and in the assay with FM3A was more than 100 µg/mL throughout. The MIC in the assay on Cytomegalovirus [1] is more than 100 µg/mL; against Human alphaherpesvirus 3 [2], more than 100 µg/mL; with Suid alphaherpesvirus 1 it was more than 400 µg/mL; against Human alphaherpesvirus 2 [3] it was 40 µg/mL; in assay [4], more than 400 µg/mL; against Human alphaherpesvirus 1 [5], 70 µg/mL. For the same compound, the MIC is 100 µg/mL with Human alphaherpesvirus 2 [6]; more than 400 µg/mL in the assay with Human alphaherpesvirus 1 [7]; more than 400 µg/mL in the assay on Equid alphaherpesvirus 1; more than 400 µg/mL in assay [8] (Oryctolagus cuniculus); 70 µg/mL in the assay on Human alphaherpesvirus 1 [9]; 100 µg/mL in the assay on Human alphaherpesvirus 2 [10]. The MIC in the assay with Human alphaherpesvirus 1 [11] was 70 µg/mL; against Human alphaherpesvirus 3 [12], more than 100 µg/mL; against Human alphaherpesvirus 3 [13], more than 100 µg/mL; against Human alphaherpesvirus 1 [14], more than 400 µg/mL; with Cytomegalovirus [15] it was more than 100 µg/mL.
